From PubChem BioAssay
Rows were chosen to be rich in hits. Some 4.6% of all compounds tested hit in one or more screens of this group.
CHO parental Ca: signal in parental CHO cells, OX1R antagonist counter-screen. parental CHO-K1, ATP-induced calcium, Fluo-8 fluorescence. inhibition, % at 5.6 µM. 330,000 compounds, 0.63% hits. AID 463079;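 active means inhibition above that plate's mean sample inhibition plus 3 SD, cut at about 26% in these data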;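 further: 0% = ATP-challenged DMSO wells and 100% = DMSO wells without ATP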
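Measured by: calcium-sensitive Fluo-8 fluorescence / Test system: CHO parental line / Controls: ATP-challenged DMSO wells low, unchallenged DMSO wells high / Measure: % inhibition / Compound: single nominal dose of 5.6 µM per compound / Replicates: single well per compound, no replicates / Reagent: ATP as calcium-mobilizing challenge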
OX1R antag-1: antagonists of human orexin 1 receptor (OX1R); O43613; OX1R-expressing cells, FRET antagonist read-out; 330,000 compounds, 1.8% hits; AID 485270; inhibition, % at 6.6 µM; in the data active means inhibition mostly above about 38%, no sharp cut-off; inactive means mostly below about 40%;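 further: 0% = agonist challenge alone and 100% = reference antagonist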
Target sequence (O43613 whole entry, looked up): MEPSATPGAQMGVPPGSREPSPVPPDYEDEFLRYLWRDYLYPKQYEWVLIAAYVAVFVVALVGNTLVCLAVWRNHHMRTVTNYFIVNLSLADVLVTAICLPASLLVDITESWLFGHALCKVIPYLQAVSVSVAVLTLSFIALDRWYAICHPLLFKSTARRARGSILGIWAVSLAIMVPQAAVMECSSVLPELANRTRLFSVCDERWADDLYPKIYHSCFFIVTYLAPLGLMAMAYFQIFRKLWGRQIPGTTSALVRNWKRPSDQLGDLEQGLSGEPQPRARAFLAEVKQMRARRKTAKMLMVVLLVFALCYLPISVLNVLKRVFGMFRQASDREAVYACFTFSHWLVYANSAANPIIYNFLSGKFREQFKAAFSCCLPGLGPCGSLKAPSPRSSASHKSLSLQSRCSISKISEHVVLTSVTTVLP
GPR7 antag: blocks human GPR7 receptor signaling. P48145. GPR7-expressing cells, fluorescence antagonist assay. inhibition, % at 4.4 µM. 290,000 compounds, 1.1% hits. AID 1861; in the data active means inhibition above about 16%, passing the limit was not always enough;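 further: cells stimulated with the agonist NPW; 0% = agonist with vehicle and 100% = vehicle without agonist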
Target sequence (P48145 whole entry, looked up): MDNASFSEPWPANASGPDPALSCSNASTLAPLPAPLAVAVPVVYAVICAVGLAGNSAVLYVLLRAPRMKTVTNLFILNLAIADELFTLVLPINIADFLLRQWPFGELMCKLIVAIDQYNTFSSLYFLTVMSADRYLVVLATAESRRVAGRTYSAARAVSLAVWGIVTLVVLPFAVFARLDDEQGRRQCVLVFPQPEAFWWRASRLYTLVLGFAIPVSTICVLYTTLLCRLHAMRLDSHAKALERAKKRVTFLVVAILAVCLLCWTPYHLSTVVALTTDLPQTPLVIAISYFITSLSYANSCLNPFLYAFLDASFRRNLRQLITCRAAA
OX1R antag-2: blocks the human orexin 1 receptor. O43613. inhibition, % at 5 µM. 330,000 compounds, 0.43% hits. CHO/OX1R cells, Fluo-8 calcium fluorescence, orexin A;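 active means inhibition above its plate's threshold, mean inhibition of all tested compounds on the plate plus 3 SD, cut at about 37% in these data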;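 further: 0% = orexin A challenge wells and 100% = SB-334867-A antagonist wells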
TAAR1 antagonist: human TAAR1 antagonism; inhibition, % at 3 µM; CHO RD-HGA16 TAAR1, Fluo-8 calcium fluorescence, antagonist; 360,000 compounds, 1.5% hits;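 active means inhibition above a per-plate cutoff, the mean inhibition of test compounds on that plate plus 3 SD, cut at about 49% in these data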;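 further: 0% = DMSO plus EC80 beta-PEA response and 100% = DMSO alone without agonist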
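test system = CHO RD-HGA16 cells bearing hTAAR1 | replication = singlicate | controls = DMSO-only wells and EC80 β-PEA-stimulated wells | reagent = EC80 β-phenethylamine stimulus | read-out basis = percent inhibition of PEA-evoked calcium signal, max/basal emission ratio | schedule = seeding 17-24 h prior, 75-min 37 °C, 30-min RT dye loading | signal = kinetic Fluo-8 calcium fluorescence measurement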
TAAR1 agonist: human TAAR1 agonism; 360,000 compounds, 0.99% hits; Q96RJ0; CHO RD-HGA16 TAAR1, Fluo-8 calcium fluorescence; vehicle wells 0%, saturating PEA agonist 100%; activation, % at 3 µM; AID 624467;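 active means activation above the mean activation of all test compounds in the run plus 3 SD, cut at about 38% in these data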
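Test system: RD-HGA16 (CHO) cells co-expressing Gα16 and hTAAR1 | Doses: Single dose, 3 µM | Schedule: 17-24 h seeding, 75 min 37 °C dye, 30 min RT | Evaluation: % activation from peak over basal fluorescence ratio, DMSO-to-PEA scaled | Technique: Kinetic Fluo-8 calcium fluorescence | Benchmarks: Low control DMSO, high control PEA (EC100)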
OX1R HTRF confirm: OX1R (human) antagonism, HTRF confirmed. 1,800 compounds, 49% hits. OX1R-expressing cells, HTRF antagonist assay. inhibition, % at 6.6 µM. shares compounds with OX1R antag-1. AID 492964; in the data active means inhibition above about 55%;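 further: CHO cells expressing OX1R stimulated with orexin A at about EC80; 0% = agonist challenge alone and 100% = reference antagonist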
CHO-K1 HTRF: signal in parental CHO-K1 cells, OX1R antagonist counter-screen. HTRF counterscreen. shares compounds with OX1R antag-1. inhibition, % at 6.6 µM. AID 493232. 1,800 compounds, 48% hits; in the data active means inhibition above about 17%;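 further: 0% = agonist challenge with vehicle and 100% = vehicle alone without agonist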
Starred values were filed as active, the others as inactive; . = not tested or not shown; ! = a repeat was not active.

SMILES	CHO parental Ca	OX1R antag-1	GPR7 antag	OX1R antag-2	TAAR1 antagonist	TAAR1 agonist	OX1R HTRF confirm	CHO-K1 HTRF
CC1=CC(=NOC(=O)/C=C/c2ccccc2)C=C(C)C1=O	-9.2	82.3*	-17.1	2.6	-6.8	15.2	29.1	3.2
CCC(=O)OCCNc1cc(Sc2nccn2C)c2nonc2c1[N+](=O)[O-]	30.3	122.2*	7.9	34.5	23.9	-1.5	63.2*	89.8*
O=C(O)c1ccc(NC2=C(n3nnc4ccccc43)C(=O)c3ccccc3C2=O)cc1	5.9	173.5*	-15.6	-13.2	-7.6	1.8	53.2	55.9*
COc1cc(/C=N/NC(=O)c2ccccc2O)ccc1OC(=O)CC1SC(=O)NC1=O (stereo not drawn)	-4.5	96.5*	-3.7	-22.1	11.1	1.2	15.6	7.1
O=S(=O)(c1ccccc1)N1CCN(C(c2ccccc2)c2ccc(OC(F)(F)F)cc2)CC1 (stereo not drawn)	-22.9	9.9	-21.5	-22.3	-21.8	-1.2	.	.
O=C(N/N=C/c1ccc(O)cc1)c1cc[n+](Cc2ccccc2)cc1	-11.3	90.2*	0.9	-13.2	-3.7	5.2	38.6	45.2*
COc1cc(/C=N/NC(N)=O)cc([N+](=O)[O-])c1O	-4.1	91.0*	-6.8	3.0	-20.4	0.2	55.4*	62.3*
CC/C(C)=N/NC(=O)c1[nH]c2ccc(C)cc2c1-c1ccccc1	-20.9	92.9*	-1.2	-26.6	-13.2	-1.2	15.7	0.1
Cc1cc2c(c(=O)n1Cc1ccccn1)C(C(C)C)C(C#N)=C(N)O2 (stereo not drawn)	0.0	13.7	0.3	-11.7	5.5	2.0	.	.
CCCNC(=O)C1(C)CCCN(Cc2ccc(C)cc2)C1 (stereo not drawn)	.	.	.	.	-5.6	-0.6	.	.
CCN1CCN(C(=O)/C=C/c2ccc([N+](=O)[O-])cc2)CC1	-0.7	97.1*	-0.1	-4.3	2.4	0.9	44.2	58.6*
C=CCO[C@H]1CN(C(=O)OC)[C@@H](c2ccccc2Br)C[C@H]1OCC=C	.	.	.	.	-7.2	-0.4	.	.
CCOCCCn1c(=N)c(C(N)=S)cc2c(=O)n3cccc(C)c3nc21	-25.5	86.8*	-9.1	-12.8	3.5	2.8	47.5	42.3*
CN(C)c1ncc(CN2CCC(C(=O)Nc3ccc(-n4cccn4)cc3)CC2)s1	-23.4	10.6	-6.7	-18.3	-16.9	2.2	.	.
O=C(COc1ccc(Cl)cc1)Nc1ncccn1	0.6	12.8	-3.7	11.3	16.9	3.0	.	.
CC(=O)Nc1nc2[nH]ccc2c(=O)[nH]1	.	.	.	.	-8.5	1.2	.	.
O=[N+]([O-])c1ccc(N2CCN(CCOCCO)CC2)c([N+](=O)[O-])c1	2.9	85.1*	-4.1	-2.8	7.4	2.6	46.4	38.6*
COc1ccccc1NCC(O)Cn1c2ccccc2c2ccccc21 (stereo not drawn)	-11.5	34.8	6.4	-3.3	25.4	5.6	.	.
Cn1cnc([N+](=O)[O-])c1Oc1cccc2ccccc12	-8.8	85.0*	-1.0	-7.5	-5.8	-1.8	25.8	5.0
CCc1ccc(N(C2C=CS(=O)(=O)C2)S(=O)(=O)c2ccccc2)cc1 (stereo not drawn)	-20.8	22.4	7.2	-12.8	1.2	-0.3	.	.
CCCC(=O)N1CCC1(C)C(=O)Nc1ccc2c(c1)CCN2C(C)=O (stereo not drawn)	.	.	.	.	-11.2	4.9	.	.
O=C1N=C(N2CCCC2)S/C1=C\c1ccccc1	-12.7	146.7*	-0.6	-15.5	8.5	1.1	58.4*	27.0*
Cc1cc(=O)n(C)c(=O)n1CCCCOc1ccc([N+](=O)[O-])cc1	-0.2	104.3*	12.8	8.0	12.0	3.1	25.2	16.2
COc1cc(/C=c2\sc3n(c2=O)CCCN=3)ccc1O	4.6	67.7	-3.6	-22.6	-3.0	7.8	.	.
COc1ccc(C(=O)c2[nH]c(N)c(C(=O)NCCc3c[nH]c4ccccc34)c2-c2ccc(Br)cc2)cc1	.	.	.	.	-2.1	-0.5	.	.
SMILES	CHO parental Ca	OX1R antag-1	GPR7 antag	OX1R antag-2	TAAR1 antagonist	TAAR1 agonist	OX1R HTRF confirm	CHO-K1 HTRF
O=C(Nc1cc(S(=O)(=O)N2CCOCC2)ccc1O)c1ccc(NS(=O)(=O)c2ccc(Cl)s2)cc1	12.1	4.9	4.9	8.5	11.0	-0.4	.	.
Cc1cccn2c(=O)c3cc(C(=O)NC(C)C)c(=N)n(Cc4ccncc4)c3nc12	-13.6	83.6*	-14.4	-27.3	-2.6	-1.0	49.6	56.8*
CC(C)C[C@H]1COc2cccc(NCCO)c2S(=O)(=O)N1	.	.	.	.	-5.3	1.9	.	.
CC(C)C[C@H](NC(=O)[C@@H]1Cc2ccccc2CN1)C(=O)Nc1ccc(C(C)C)cc1	-22.5	6.2	-4.9	-31.7	5.7	5.9	.	.
Cc1ccc[n+](-c2nc3ccccc3nc2C(=C=[N-])C#N)c1	3.7	96.3*	-8.7	5.2	-17.3	1.5	35.5	40.5*
Oc1ccccc1CNc1cccc2cccnc12	-10.1	120.3*	-12.9	-19.9	-11.0	0.4	29.1	10.7
NC(=O)c1c(NC(=O)Cn2cc([N+](=O)[O-])cn2)sc2c1CCCC2	-1.9	100.7*	-2.7	-17.6	-8.1	7.4	17.9	6.8
COc1ccc(Br)cc1/C=C/C(=O)Nc1ccc(C)cc1	-25.7	94.6*	-9.1	-9.6	30.2	-1.8	68.5*	21.6*
Cc1sc2ncnc(N3CCC(C(=O)NNC(=O)c4ccc(Cl)cc4)CC3)c2c1C	-9.8	33.7	.	-21.8	43.8	9.6	.	.
O=C(CNc1cc([N+](=O)[O-])ccc1NCCO)Nc1cccc(S(=O)(=O)N2CCCCC2)c1	-4.5	8.0	.	-4.7	-5.9	2.1	.	.
COc1ccc(-c2nnc(-c3cc4c(ccc5ccccc54)oc3=O)o2)cc1	-13.9	62.2	-7.7	-21.9	7.1	0.6	.	.
O=C(Nc1ccc2nccnc2c1)c1cnccn1	-10.5	132.3*	5.2	-2.9	4.2	-0.2	42.1	70.1*
O=[N+]([O-])c1ccc(-[n+]2nc(-c3ccccc3)nn2-c2ccccc2)cc1	-3.1	81.1*	-9.5	-1.5	-4.2	3.1	52.6	78.8*
CCOC(=O)c1c(C)[nH]c(C)c1C(=O)CSc1nc2ccccc2c(=O)n1-c1ccc(C)cc1	-15.4	14.9	-12.9	-12.9	0.6	1.8	.	.
Nc1ccn([C@@H]2O[C@H](C(=O)N[C@H](Cc3ccccc3)C(=O)Nc3ccc4scnc4c3)[C@@H](O)[C@H]2O)c(=O)n1	.	.	.	.	-18.4	2.9	.	.
COc1ccc(C(=O)c2ccccc2)c2c(O)ccc(C(=O)c3ccccc3)c12	6.2	104.5*	-5.3	18.3	11.3	13.3	59.6*	6.4
COC(=O)c1c(=O)n(O)c2ccc(OC)cc2[n+]1[O-]	-10.6	87.9*	-6.0	-12.3	.	.	33.1	47.3*
CCOc1ccc(N(CC(=O)NCCSCc2ccco2)S(=O)(=O)c2ccc(F)cc2)cc1	-20.4	4.2	-14.6	-31.4	-7.1	-0.6	.	.
CCC(=O)N=c1ccn(C2=Nc3ccccc3NC2=C(C#N)C#N)cc1	-4.0	101.5*	-9.2	-11.8	-38.2	2.2	48.9	36.3*
